# Assay results from ChEMBL document CHEMBL1148321, “New series of morpholine and 1,4-oxazepane derivatives as dopamine D4 receptor ligands: synthesis and 3D-QSAR model” (J Med Chem, 2004).
# Active and inactive are the calls of the source. The calls are words filed in the database; no cut-off is given here.
# Assays:
# [1] = molecular target: D(2) dopamine receptor (Homo sapiens) (UniProt P14416); experiment: Compound was tested for its affinity towards human Dopamine receptor D2 at 10 uM; No affinity was observed
# Chain of D(2) dopamine receptor (Homo sapiens) (P14416 whole entry): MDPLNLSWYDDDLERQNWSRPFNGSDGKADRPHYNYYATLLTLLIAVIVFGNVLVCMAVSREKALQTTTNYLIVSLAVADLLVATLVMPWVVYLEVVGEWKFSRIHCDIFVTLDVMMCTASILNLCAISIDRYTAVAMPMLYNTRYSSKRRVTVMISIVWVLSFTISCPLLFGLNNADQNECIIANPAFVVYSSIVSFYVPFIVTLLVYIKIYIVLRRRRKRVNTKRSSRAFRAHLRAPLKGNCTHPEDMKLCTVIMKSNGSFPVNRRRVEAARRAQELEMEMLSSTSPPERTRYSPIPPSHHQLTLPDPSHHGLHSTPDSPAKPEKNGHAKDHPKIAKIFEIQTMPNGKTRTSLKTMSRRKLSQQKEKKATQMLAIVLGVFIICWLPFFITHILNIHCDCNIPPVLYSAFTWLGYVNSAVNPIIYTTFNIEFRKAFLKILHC
# [2] = molecular target: T1, D(4) dopamine receptor (Homo sapiens, UniProt P21917); experiment: In vitro ability of compound to inhibit binding of [3H]spiperone to human Dopamine receptor D4
# T1 sequence (P21917 whole entry): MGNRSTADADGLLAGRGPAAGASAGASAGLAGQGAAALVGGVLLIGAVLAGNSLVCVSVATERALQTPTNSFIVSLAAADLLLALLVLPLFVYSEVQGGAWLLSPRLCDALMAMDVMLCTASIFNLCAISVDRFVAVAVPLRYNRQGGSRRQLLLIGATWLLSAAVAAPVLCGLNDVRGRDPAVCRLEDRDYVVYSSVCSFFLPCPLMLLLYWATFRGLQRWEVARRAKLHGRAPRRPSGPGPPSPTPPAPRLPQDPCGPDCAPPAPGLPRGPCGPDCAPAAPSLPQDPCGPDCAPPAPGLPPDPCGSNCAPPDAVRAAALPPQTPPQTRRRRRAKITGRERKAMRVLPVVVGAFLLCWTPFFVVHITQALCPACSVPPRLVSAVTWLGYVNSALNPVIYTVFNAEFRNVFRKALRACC
# [3] = molecular target: T1, D(4) dopamine receptor; experiment: In vitro ability to inhibit binding of [3H]spiperone to human recombinant Dopamine receptor D4.2 expressed on CHO cells; format: cell-based
# In short: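 Frozen membranes from CHO cells transfected with human D4.2, stored at -80 C, were thawed and diluted in 50 mM Tris-HCl pH 7.4 with 120 mM NaCl, 5 mM KCl, 5 mM MgCl2 and 1 mM EDTA. They were incubated with [3H]spiperone (0.5 nM final) for 60 min at 25 C, with haloperidol defining nonspecific binding. Samples were filtered on PEI-presoaked GF/C filters, washed with cold Tris/NaCl, and counted by scintillation.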
Structure (SMILES),Activity [1],Ki [2] [nM],Ki [3] [nM]
COc1ccc(C(F)(F)F)cc1OCC1CN(Cc2ccc(Cl)cc2)CCO1 (stereo unspecified),inactive,250,–
COc1cc(C(=O)NC2CC2)c(Cl)cc1OCC1CN(Cc2ccc(Cl)cc2)CCO1 (stereo unspecified),inactive,150,–
COc1ccccc1OCC1CN(Cc2ccc(C(F)(F)F)cc2)CCO1 (stereo unspecified),inactive,61,–
CCOc1ccccc1OCC1CN(Cc2ccc(Cl)cc2Cl)CCO1 (stereo unspecified),inactive,290,–
COc1ccccc1SCC1CN(Cc2ccc(Cl)cc2)CCO1 (stereo unspecified),inactive,61,–
COc1cc(Cl)ccc1OC[C@H]1CN(Cc2ccc(Cl)cc2)CCO1,inactive,1600,–
Cc1ncccc1OCC1CN(Cc2ccc(Cl)cc2)CCCO1 (stereo unspecified),inactive,83,–
COc1cccc(OCC2CN(Cc3ccc(Cl)cc3)CCO2)c1OC (stereo unspecified),inactive,1000,–
COc1cc(I)ccc1OCC1CN(Cc2ccccc2)CCO1 (stereo unspecified),inactive,430,–
COc1ccc(Cl)cc1OCC1CN(Cc2ccccc2)CCO1 (stereo unspecified),inactive,70,–
COCCOc1ccccc1OCC1CN(Cc2ccc(Cl)cc2)CCO1 (stereo unspecified),inactive,52,–
COc1ccc([N+](=O)[O-])cc1OCC1CN(Cc2ccc(Cl)cc2)CCCO1 (stereo unspecified),inactive,400,–
COc1cc(Cl)cc(OCC2CN(Cc3ccccc3)CCO2)c1 (stereo unspecified),inactive,–,–
COc1ccccc1OCC1CN(Cc2ccccc2)CCO1 (stereo unspecified),inactive,–,850
COc1ccccc1/C=C/C1CN(Cc2ccc(Cl)cc2)CCO1 (stereo unspecified),inactive,200,–
CCOc1ccccc1OCC1CN(Cc2ccc(F)cc2)CCO1 (stereo unspecified),inactive,180,–
COc1ccccc1OCC1CN(Cc2cccc(Cl)c2)CCO1 (stereo unspecified),inactive,650,–
COc1ccc(N)cc1OCC1CN(Cc2ccc(Cl)cc2)CCO1 (stereo unspecified),inactive,100,–

# Next, values leading:
Activity [1],Ki [2] [nM],Ki [3] [nM],Structure (SMILES)
inactive,32,–,COc1ccccc1OCC1CN(Cc2ccc(Cl)cc2)CCO1 (stereo unspecified)
inactive,23,–,COc1ccc([N+](=O)[O-])cc1OCC1CN(Cc2ccc(Cl)cc2)CCO1 (stereo unspecified)
inactive,30,–,COc1ccc(F)cc1OCC1CN(Cc2ccc(Cl)cc2)CCO1 (stereo unspecified)
inactive,40,–,Clc1ccc(CN2CCOC(COc3ccc(Cl)c4cccnc34)C2)cc1 (stereo unspecified)
inactive,2.8,–,COc1cc(Cl)ccc1OC[C@@H]1CN(Cc2ccc(Cl)cc2)CCO1
inactive,2,–,COc1cc(Cl)ccc1OCC1CN(Cc2ccc(Br)cc2)CCCO1 (stereo unspecified)
inactive,4.9,–,CCOc1ccccc1OCC1CN(Cc2ccc(Cl)cc2)CCCO1 (stereo unspecified)
inactive,9.3,–,CCOc1ccc(Cl)cc1OCC1CN(Cc2ccc(Cl)cc2)CCCO1 (stereo unspecified)
inactive,46,–,CC(C)Oc1ccccc1OCC1CN(Cc2ccc(Cl)cc2)CCO1 (stereo unspecified)
inactive,32,–,COc1ccccc1OCC1CN(Cc2ccc(Cl)c(Cl)c2)CCO1 (stereo unspecified)
inactive,29,–,COc1ccccc1CCC1CN(Cc2ccc(Cl)cc2)CCO1 (stereo unspecified)
inactive,7,–,CCOc1cc(Cl)ccc1OCC1CN(Cc2ccc(Cl)cc2)CCCO1 (stereo unspecified)
inactive,5.4,–,Oc1cc(Cl)ccc1NCC1CN(Cc2ccc(Cl)cc2)CCO1 (stereo unspecified)
inactive,2.9,–,CCOc1ccc(Cl)cc1OCC1CN(Cc2ccc(Cl)cc2)CCO1 (stereo unspecified)
inactive,4.5,–,COc1ccc(Cl)cc1NCC1CN(Cc2ccc(Cl)cc2)CCO1 (stereo unspecified)
inactive,40,–,CCOc1cc(C#N)ccc1OCC1CN(Cc2ccc(Cl)cc2)CCO1 (stereo unspecified)
inactive,32,–,CCCc1ccccc1OCC1CN(Cc2ccc(Cl)cc2)CCO1 (stereo unspecified)
inactive,4.4,–,COc1cc(Cl)ccc1OCC1CN(Cc2ccc(Cl)cc2)CCO1 (racemic)
inactive,35,–,CCOc1ccccc1OCC1CN(Cc2ccc([N+](=O)[O-])cc2)CCO1 (stereo unspecified)
inactive,24,–,CCOc1cc(I)ccc1OCC1CN(Cc2ccc(Cl)cc2)CCO1 (stereo unspecified)
inactive,13,–,CCOc1ccccc1OCC1CN(Cc2ccc(Cl)cc2)CCO1 (stereo unspecified)
inactive,5.5,–,CC(=O)c1ccc(Cl)cc1OCC1CN(Cc2ccc(Cl)cc2)CCCO1 (stereo unspecified)
inactive,13,–,CCOc1cc(Cl)ccc1OCC1CN(Cc2ccc(Cl)cc2)CCO1 (stereo unspecified)
